Key:
[1] = Selectivity ratio of Ki for human alpha-carbonic anhydrase 1 to Ki for Brucella suis beta-carbonic anhydrase 1
[2] = Selectivity ratio of Ki for human alpha-carbonic anhydrase 1 to Ki for Cryptococcus neoformans beta-carbonic anhydrase
Outline: (§1)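 Ki ratio, human CA isoform Ki divided by pathogen β-CA Ki, used as an index of selectivity for the pathogen enzyme over the human enzyme.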

[3] = Inhibition of Leishmania donovani chagasi beta-carbonic anhydrase incubated for 15 mins prior to testing by stopped-flow CO2 hydration assay
Outline: (§2)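 CO2 was 1.7–17 mM. Initial rates were taken from at least six traces of the first 5–10% of reaction over 10–100 s, with uncatalysed rates subtracted. Inhibitor dilutions were in water down to 0.01 nM, preincubated with enzyme 15 min at room temperature.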

Brucella suis [4] = experiment: Potency index, ratio of dichlorphenamide Ki to compound Ki for Brucella suis beta-carbonic anhydrase 2
[5] = Inhibition of Brucella suis beta-carbonic anhydrase 2 incubated for 15 mins prior to testing by stopped-flow CO2 hydration assay
Outline: (§3)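 Stopped-flow CO2 hydration; 0.2 mM phenol red read at 557 nm in 10 mM Hepes pH 7.4, 10 mM Tris-HCl, 0.1 M NaSO4; CO2 1.7–17 mM. Inhibitor (10 mM water stock, diluted down to 0.01 nM) preincubated with enzyme 15 min at room temperature. Initial rates from at least six traces of the first 5–10% of reaction, over 10–100 s, with uncatalysed rates subtracted.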

[6] = Selectivity ratio of Ki for human alpha-carbonic anhydrase 2 to Ki for Brucella suis beta-carbonic anhydrase 2
[7] = Selectivity ratio of Ki for human alpha-carbonic anhydrase 1 to Ki for Brucella suis beta-carbonic anhydrase 2
[8] = Selectivity ratio of Ki for human alpha-carbonic anhydrase 2 to Ki for Cryptococcus neoformans beta-carbonic anhydrase; outline: as §1
[9] = Selectivity ratio of Ki for human alpha-carbonic anhydrase 2 to Ki for Brucella suis beta-carbonic anhydrase 1
[10] = Selectivity ratio of Ki for human alpha-carbonic anhydrase 1 to Ki for Leishmania donovani chagasi beta-carbonic anhydrase; outline: as §1
[11] = Inhibition of Brucella suis beta-carbonic anhydrase 1 incubated for 15 mins prior to testing by stopped-flow CO2 hydration assay; outline: as §3
[12] = Selectivity ratio of Ki for human alpha-carbonic anhydrase 2 to Ki for Leishmania donovani chagasi beta-carbonic anhydrase; outline: as §1
Brucella suis [13] = experiment: Potency index, ratio of benzolamide Ki to compound Ki for Brucella suis beta-carbonic anhydrase 2
Brucella suis [14] = experiment: Potency index, ratio of acetazolamide Ki to compound Ki for Brucella suis beta-carbonic anhydrase 2
[15] = Inhibition of Cryptococcus neoformans beta-carbonic anhydrase incubated for 15 mins prior to testing by stopped-flow CO2 hydration assay; outline: as §2
Brucella suis [16] = experiment: Potency index, ratio of benzolamide Ki to compound Ki for Brucella suis beta-carbonic anhydrase 1
Brucella suis [17] = experiment: Potency index, ratio of acetazolamide Ki to compound Ki for Brucella suis beta-carbonic anhydrase 1
Brucella suis [18] = experiment: Potency index, ratio of dichlorphenamide Ki to compound Ki for Brucella suis beta-carbonic anhydrase 1

Structure (SMILES): N#Cc1ccc(/C=N/CCc2ccc(S(N)(=O)=O)cc2)cc1
- Ratio Ki [1]: 25.7
- Ratio Ki [2]: 106
- Ki [3]: 1400 nM
- Ratio Ki (Brucella suis [4]): 100
- Ki [5]: 3.31 nM
- Ratio Ki [6]: 215
- Ratio Ki [7]: 662
- Ratio Ki [8]: 34.6
- Ratio Ki [9]: 8.4
- Ratio Ki [10]: 1.6
- Ki [11]: 85.2 nM
- Ratio Ki [12]: 0.5
- Ratio Ki (Brucella suis [13]): 100
- Ratio Ki (Brucella suis [14]): 100
- Ki [15]: 20.6 nM

Structure (SMILES): NS(=O)(=O)c1ccc(/N=C/c2ccc(Br)cc2O)cc1
- Ratio Ki [1]: 6.9
- Ratio Ki [2]: 256
- Ki [3]: > 2500 nM
- Ratio Ki (Brucella suis [4]): 10
- Ki [5]: 23.7 nM
- Ratio Ki [6]: 29.9
- Ratio Ki [7]: 183
- Ratio Ki [8]: 41.9
- Ratio Ki [9]: 1.1
- Ratio Ki [10]: < 1.7
- Ki [11]: 625 nM
- Ratio Ki [12]: < 0.3
- Ratio Ki (Brucella suis [13]): 10
- Ratio Ki (Brucella suis [14]): 10
- Ki [15]: 16.9 nM

Structure (SMILES): NS(=O)(=O)c1ccc(/N=C/c2ccco2)c(F)c1
- Ratio Ki [1]: 0.8
- Ratio Ki [2]: 21.3
- Ki [3]: 168 nM
- Ki [5]: 162 nM
- Ratio Ki [6]: 0.4
- Ratio Ki [7]: 1.5
- Ratio Ki [8]: 5.5
- Ratio Ki [9]: 0.2
- Ratio Ki [10]: 1.5
- Ki [11]: 308 nM
- Ratio Ki [12]: 0.4
- Ratio Ki (Brucella suis [14]): 2
- Ki [15]: 11.6 nM

Structure (SMILES): NS(=O)(=O)c1ccc(CC/N=C/c2c[nH]c3ccc(Br)cc23)cc1
- Ratio Ki [1]: 70.2
- Ratio Ki [2]: 1840
- Ratio Ki (Brucella suis [16]): 2
- Ki [3]: 2030 nM
- Ratio Ki (Brucella suis [4]): 100
- Ki [5]: 2.45 nM
- Ratio Ki [6]: 243
- Ratio Ki (Brucella suis [17]): 2
- Ratio Ki [7]: 714
- Ratio Ki [8]: 627
- Ratio Ki [9]: 23.9
- Ratio Ki (Brucella suis [18]): 2
- Ratio Ki [10]: 0.9
- Ki [11]: 24.9 nM
- Ratio Ki [12]: 0.3
- Ratio Ki (Brucella suis [13]): 100
- Ratio Ki (Brucella suis [14]): 100
- Ki [15]: 0.95 nM

Structure (SMILES): CSc1ccc(/C=N/CCc2ccc(S(N)(=O)=O)cc2)cc1
- Ratio Ki [1]: 37
- Ratio Ki [2]: 135
- Ki [3]: 216 nM
- Ratio Ki (Brucella suis [4]): 10
- Ki [5]: 28.7 nM
- Ratio Ki [6]: 24.7
- Ratio Ki [7]: 102
- Ratio Ki [8]: 32.5
- Ratio Ki [9]: 8.9
- Ratio Ki [10]: 13.6
- Ki [11]: 79.4 nM
- Ratio Ki [12]: 3.3
- Ratio Ki (Brucella suis [13]): 10
- Ratio Ki (Brucella suis [14]): 10
- Ki [15]: 21.8 nM

Structure (SMILES): NS(=O)(=O)c1ccc(CC/N=C/c2c(F)c(F)cc(F)c2F)cc1
- Ratio Ki [1]: 90.1
- Ratio Ki [2]: 1160
- Ratio Ki (Brucella suis [16]): 2
- Ki [3]: 107 nM
- Ratio Ki (Brucella suis [4]): 100
- Ki [5]: 2.56 nM
- Ratio Ki [6]: 255
- Ratio Ki (Brucella suis [17]): 2
- Ratio Ki [7]: 1030
- Ratio Ki [8]: 288
- Ratio Ki [9]: 22.3
- Ratio Ki (Brucella suis [18]): 2
- Ratio Ki [10]: 24.5
- Ki [11]: 29.2 nM
- Ratio Ki [12]: 6.1
- Ratio Ki (Brucella suis [13]): 100
- Ratio Ki (Brucella suis [14]): 100
- Ki [15]: 2.26 nM

Structure (SMILES): NS(=O)(=O)c1ccc(CC/N=C/c2cccc(Br)c2O)cc1
- Ratio Ki [1]: 118
- Ratio Ki [2]: 340
- Ki [3]: 1270 nM
- Ratio Ki (Brucella suis [4]): 10
- Ki [5]: 24.3 nM
- Ratio Ki [6]: > 412
- Ratio Ki [7]: 220
- Ratio Ki [8]: > 637
- Ratio Ki [9]: > 222
- Ratio Ki [10]: 4.2
- Ki [11]: 45.1 nM
- Ratio Ki [12]: > 7.9
- Ratio Ki (Brucella suis [13]): 10
- Ratio Ki (Brucella suis [14]): 10
- Ki [15]: 15.7 nM

Structure (SMILES): NS(=O)(=O)c1ccc(CC/N=C/c2ccc(Br)cc2O)cc1
- Ratio Ki [1]: 5.6
- Ratio Ki [2]: 190
- Ki [3]: 1980 nM
- Ratio Ki (Brucella suis [4]): 10
- Ki [5]: 32 nM
- Ratio Ki [6]: 20.8
- Ratio Ki [7]: 132
- Ratio Ki [8]: 29.9
- Ratio Ki [9]: 0.9
- Ratio Ki [10]: 2.1
- Ki [11]: 761 nM
- Ratio Ki [12]: 0.3
- Ratio Ki (Brucella suis [13]): 10
- Ratio Ki (Brucella suis [14]): 10
- Ki [15]: 22.3 nM

Structure (SMILES): NS(=O)(=O)c1ccc(/N=C/c2ccccc2)c(F)c1
- Ratio Ki [1]: 43.2
- Ratio Ki [2]: 891
- Ratio Ki (Brucella suis [16]): 2
- Ki [3]: > 2500 nM
- Ratio Ki (Brucella suis [4]): 100
- Ki [5]: 2.31 nM
- Ratio Ki [6]: 307
- Ratio Ki (Brucella suis [17]): 2
- Ratio Ki [7]: 216
- Ratio Ki [8]: 1270
- Ratio Ki [9]: 61.5
- Ratio Ki (Brucella suis [18]): 2
- Ratio Ki [10]: < 0.2
- Ki [11]: 11.5 nM
- Ratio Ki [12]: 0.3
- Ratio Ki (Brucella suis [13]): 100
- Ratio Ki (Brucella suis [14]): 100
- Ki [15]: 0.56 nM

Structure (SMILES): NS(=O)(=O)c1ccc(/N=C/c2ccc(-c3ccccc3)cc2)c(F)c1
- Ratio Ki [1]: 2.9
- Ratio Ki [2]: 159
- Ki [3]: 155 nM
- Ki [5]: 161 nM
- Ratio Ki [6]: 3.1
- Ratio Ki [7]: 9.4
- Ratio Ki [8]: 52.4
- Ratio Ki [9]: 1
- Ratio Ki [10]: 9.7
- Ki [11]: 523 nM
- Ratio Ki [12]: 3.2
- Ratio Ki (Brucella suis [14]): 2
- Ki [15]: 9.5 nM

Structure (SMILES): NS(=O)(=O)c1ccc(CC/N=C/c2ccc(S(=O)(=O)O)o2)cc1
- Ratio Ki [1]: 4.2
- Ratio Ki [2]: 236
- Ki [3]: 1430 nM
- Ratio Ki (Brucella suis [4]): 10
- Ki [5]: 25.7 nM
- Ratio Ki [6]: 18.1
- Ratio Ki [7]: 111
- Ratio Ki [8]: 38.5
- Ratio Ki [9]: 0.7
- Ratio Ki [10]: 2
- Ki [11]: 682 nM
- Ratio Ki [12]: 0.3
- Ratio Ki (Brucella suis [13]): 10
- Ratio Ki (Brucella suis [14]): 10
- Ki [15]: 12.1 nM

Structure (SMILES): NS(=O)(=O)c1ccc(CC/N=C/c2ccc(-c3ccccc3)cc2)cc1
- Ratio Ki [1]: 117
- Ratio Ki [2]: 4860
- Ki [3]: 542 nM
- Ratio Ki (Brucella suis [4]): 10
- Ki [5]: 15.1 nM
- Ratio Ki [6]: 46.5
- Ratio Ki [7]: 465
- Ratio Ki [8]: 487
- Ratio Ki [9]: 11.7
- Ratio Ki [10]: 12.9
- Ki [11]: 59.7 nM
- Ratio Ki [12]: 1.3
- Ratio Ki (Brucella suis [13]): 10
- Ratio Ki (Brucella suis [14]): 10
- Ki [15]: 1.44 nM

Structure (SMILES): NS(=O)(=O)c1ccc(CC/N=C/c2ccc(-c3ccccn3)cc2)cc1
- Ratio Ki [1]: 2.5
- Ratio Ki [2]: 69.9
- Ki [3]: 1240 nM
- Ratio Ki (Brucella suis [4]): 10
- Ki [5]: 24.8 nM
- Ratio Ki [6]: 16.3
- Ratio Ki [7]: 54.2
- Ratio Ki [8]: 20.9
- Ratio Ki [9]: 0.8
- Ratio Ki [10]: 1.1
- Ki [11]: 529 nM
- Ratio Ki [12]: 0.3
- Ratio Ki (Brucella suis [13]): 10
- Ratio Ki (Brucella suis [14]): 10
- Ki [15]: 19.2 nM

Structure (SMILES): NS(=O)(=O)c1ccc(/N=C/c2ccc(-c3ccccn3)cc2)cc1
- Ratio Ki [1]: 4.6
- Ratio Ki [2]: 202
- Ki [3]: 1250 nM
- Ki [5]: 255 nM
- Ratio Ki [6]: 2.7
- Ratio Ki [7]: 17.1
- Ratio Ki [8]: 31.4
- Ratio Ki [9]: 0.7
- Ratio Ki [10]: 3.5
- Ki [11]: 940 nM
- Ratio Ki [12]: 0.5
- Ki [15]: 21.7 nM

Structure (SMILES): NS(=O)(=O)c1ccc(/N=C/c2csc3ccccc23)cc1
- Ratio Ki [1]: 3
- Ratio Ki [2]: 183
- Ki [3]: 1420 nM
- Ki [5]: 207 nM
- Ratio Ki [6]: 3.2
- Ratio Ki [7]: 14.8
- Ratio Ki [8]: 39.8
- Ratio Ki [9]: 0.6
- Ratio Ki [10]: 2.1
- Ki [11]: 1030 nM
- Ratio Ki [12]: 0.5
- Ki [15]: 16.7 nM

Structure (SMILES): COc1cc([N+](=O)[O-])ccc1/C=N/CCc1ccc(S(N)(=O)=O)cc1
- Ratio Ki [1]: 0.7
- Ratio Ki [2]: 10.1
- Ki [3]: 1940 nM
- Ki [5]: 163 nM
- Ratio Ki [6]: 1
- Ratio Ki [7]: 1.3
- Ratio Ki [8]: 7.9
- Ratio Ki [9]: 0.5
- Ratio Ki [10]: 0.1
- Ki [11]: 330 nM
- Ratio Ki [12]: 0.09
- Ratio Ki (Brucella suis [14]): 2
- Ki [15]: 21.2 nM

Structure (SMILES): COc1ccc(/C=N/CCc2ccc(S(N)(=O)=O)cc2)c(O)c1
- Ratio Ki [1]: 40.2
- Ratio Ki [2]: 258
- Ki [3]: 190 nM
- Ratio Ki (Brucella suis [4]): 10
- Ki [5]: 21.9 nM
- Ratio Ki [6]: 31.8
- Ratio Ki [7]: 201
- Ratio Ki [8]: 40.9
- Ratio Ki [9]: 6.4
- Ratio Ki [10]: 23.2
- Ki [11]: 110 nM
- Ratio Ki [12]: 3.7
- Ratio Ki (Brucella suis [13]): 10
- Ratio Ki (Brucella suis [14]): 10
- Ki [15]: 17 nM
